Reference: ChEMBL document CHEMBL1137696, “Preparation and in vitro evaluation of benzylsulfanyl benzoxazole derivatives as potential antituberculosis agents” (2009)
In brackets after ≈: the same amount, converted by molar mass.

Legend:
Assay type in all cases: functional
[1] = test system: Mycobacterium tuberculosis; test: Antimycobacterial activity against Mycobacterium tuberculosis CNCTC My 331/88 after 14 days by micromethod; settings: CNCTC My 331/88, 336 h
In short: (§1)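 MIC by micromethod in Šula semisynthetic medium. Compounds added as DMSO solutions at 1000, 500, 250, 125, 62, 32, 16, 8, 4 and 2 µmol/L. Incubated at 37 °C and read at 14 and 21 days. MIC taken as the lowest concentration that inhibited mycobacterial growth, expressed in µmol/L. INH run as standard. Strains from CNCTC.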

Mycobacterium kansasii [2] = test: Antimycobacterial activity against Mycobacterium kansasii CNCTC My 235/80 after 14 days by micromethod; settings: CNCTC My 235/80, 336 h
In short: (§2)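 Micromethod MIC in Šula semisynthetic medium, with compounds added as DMSO solutions at 1000, 500, 250, 125, 62, 32, 16, 8, 4 and 2 µmol/L. Cultures were incubated at 37 °C, and M. kansasii was read at 7, 14 and 21 days. MIC is the lowest concentration at which mycobacterial growth was inhibited. INH served as standard. Strain 6509/96 was a clinical isolate.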

Mycobacterium kansasii [3] = test: Antimycobacterial activity against Mycobacterium kansasii 6509/96 after 7 days by micromethod; settings: 6509/96, 168 h; in short: as §2
Mycobacterium avium [4] = test: Antimycobacterial activity against Mycobacterium avium CNCTC My 330/88 after 14 days by micromethod; settings: CNCTC My 330/88, 336 h; in short: as §1
Mycobacterium kansasii [5] = test: Antimycobacterial activity against Mycobacterium kansasii CNCTC My 235/80 after 21 days by micromethod; settings: CNCTC My 235/80, 504 h; in short: as §2
Mycobacterium kansasii [6] = test: Antimycobacterial activity against Mycobacterium kansasii 6509/96 after 14 days by micromethod; settings: 6509/96, 336 h; in short: as §2
Mycobacterium kansasii [7] = test: Antimycobacterial activity against Mycobacterium kansasii 6509/96 after 21 days by micromethod; settings: 6509/96, 504 h; in short: as §2
[8] = test system: Mycobacterium tuberculosis; test: Antimycobacterial activity against Mycobacterium tuberculosis CNCTC My 331/88 after 21 days by micromethod; settings: CNCTC My 331/88, 504 h; in short: as §1
Mycobacterium avium [9] = test: Antimycobacterial activity against Mycobacterium avium CNCTC My 330/88 after 21 days by micromethod; settings: CNCTC My 330/88, 504 h; in short: as §1
Mycobacterium kansasii [10] = test: Antimycobacterial activity against Mycobacterium kansasii CNCTC My 235/80 after 7 days by micromethod; settings: CNCTC My 235/80, 168 h; in short: as §2
L929 = test: Growth inhibition of mouse L929 cells
In short: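 Antiproliferative assay on adherent L-929 monolayers exposed to 10 concentrations of compound. Cells were fixed with glutaraldehyde, stained with 0.05% methylene blue for 15 min, washed, and the dye eluted with 0.33 N HCl. OD was read at 630 nm, and GI50 is the concentration giving 50% growth inhibition.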

K562 = test: Growth inhibition of human K562 cells
In short: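 K-562 suspension cultures in microplates were exposed to 10 concentrations of compound. Each well was diluted 1:50 in CASYTON and counted with a CASY 1 electronic cell analyzer (150 µm aperture), using the mean of three successive 0.4 mL counts. GI50 is the point where the concentration-response curve of cell counts/mL relative to control crosses the 50% line.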

HeLa = test: Cytotoxicity against human HeLa cells
In short: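 Adherent HeLa monolayers were incubated with 10 concentrations of compound, then glutaraldehyde-fixed and stained with 0.05% methylene blue for 15 min. After gentle washing, the stain was eluted with 0.33 N HCl and absorbance read at 630 nm. CC50 is the concentration causing 50% cytotoxic (lytic) effect.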

| SMILES | MIC [1] | MIC (Mycobacterium kansasii [2]) | MIC (Mycobacterium kansasii [3]) | MIC (Mycobacterium avium [4]) | MIC (Mycobacterium kansasii [5]) | MIC (Mycobacterium kansasii [6]) | MIC (Mycobacterium kansasii [7]) | MIC [8] | MIC (Mycobacterium avium [9]) | MIC (Mycobacterium kansasii [10]) | GI50 (L929) | GI50 (K562) | CC50 (HeLa) |
| --- | --- | --- | --- | --- | --- | --- | --- | --- | --- | --- | --- | --- | --- |
| FC(F)(F)c1cc(CSc2nc3ccccc3o2)cc(C(F)(F)F)c1 | 62 µM (≈ 23.4 µg/mL) | 62 µM (≈ 23.4 µg/mL) | 32 µM (≈ 12.1 µg/mL) | > 125 µM | 125 µM (≈ 47.2 µg/mL) | 32 µM (≈ 12.1 µg/mL) | 62 µM (≈ 23.4 µg/mL) | 125 µM (≈ 47.2 µg/mL) | > 125 µM | 62 µM (≈ 23.4 µg/mL) | – | – | – |
| FC(F)(F)c1ccc(CSc2nc3ccccc3o2)cc1 | 125 µM (≈ 38.7 µg/mL) | 62 µM (≈ 19.2 µg/mL) | 16 µM (≈ 4.95 µg/mL) | 62 µM (≈ 19.2 µg/mL) | 125 µM (≈ 38.7 µg/mL) | 32 µM (≈ 9.9 µg/mL) | 62 µM (≈ 19.2 µg/mL) | 125 µM (≈ 38.7 µg/mL) | 62 µM (≈ 19.2 µg/mL) | 32 µM (≈ 9.9 µg/mL) | – | – | – |
| COc1cccc(CSc2nc3ccccc3o2)c1 | 125 µM (≈ 33.9 µg/mL) | 32 µM (≈ 8.68 µg/mL) | 32 µM (≈ 8.68 µg/mL) | 32 µM (≈ 8.68 µg/mL) | 62 µM (≈ 16.8 µg/mL) | 32 µM (≈ 8.68 µg/mL) | 62 µM (≈ 16.8 µg/mL) | 250 µM (≈ 67.8 µg/mL) | 32 µM (≈ 8.68 µg/mL) | 32 µM (≈ 8.68 µg/mL) | – | – | – |
| Fc1ccc(CSc2nc3ccccc3o2)cc1F | 125 µM (≈ 34.7 µg/mL) | 125 µM (≈ 34.7 µg/mL) | 32 µM (≈ 8.87 µg/mL) | 62 µM (≈ 17.2 µg/mL) | 125 µM (≈ 34.7 µg/mL) | 62 µM (≈ 17.2 µg/mL) | 125 µM (≈ 34.7 µg/mL) | 125 µM (≈ 34.7 µg/mL) | 125 µM (≈ 34.7 µg/mL) | 62 µM (≈ 17.2 µg/mL) | – | – | – |
| O=[N+]([O-])c1cccc(F)c1CSc1nc2ccccc2o1 | > 62 µM | > 32 µM | 32 µM (≈ 9.74 µg/mL) | 62 µM (≈ 18.9 µg/mL) | > 32 µM | > 32 µM | > 62 µM | > 62 µM | 125 µM (≈ 38 µg/mL) | > 32 µM | – | – | – |
| Cc1ccc(CSc2nc3ccccc3o2)cc1 | > 500 µM | 62 µM (≈ 15.8 µg/mL) | 62 µM (≈ 15.8 µg/mL) | 32 µM (≈ 8.17 µg/mL) | 125 µM (≈ 31.9 µg/mL) | 62 µM (≈ 15.8 µg/mL) | 125 µM (≈ 31.9 µg/mL) | > 500 µM | 62 µM (≈ 15.8 µg/mL) | 62 µM (≈ 15.8 µg/mL) | – | – | – |
| O=[N+]([O-])c1ccc(CSc2nc3ccccc3o2)cc1 | > 62 µM | 32 µM (≈ 9.16 µg/mL) | 32 µM (≈ 9.16 µg/mL) | > 32 µM | > 62 µM | 32 µM (≈ 9.16 µg/mL) | > 32 µM | > 125 µM | > 62 µM | 32 µM (≈ 9.16 µg/mL) | – | – | – |
| Fc1cccc(CSc2nc3ccccc3o2)c1 | 62 µM (≈ 16.1 µg/mL) | 62 µM (≈ 16.1 µg/mL) | 32 µM (≈ 8.3 µg/mL) | 32 µM (≈ 8.3 µg/mL) | 125 µM (≈ 32.4 µg/mL) | 32 µM (≈ 8.3 µg/mL) | 62 µM (≈ 16.1 µg/mL) | 125 µM (≈ 32.4 µg/mL) | 32 µM (≈ 8.3 µg/mL) | 32 µM (≈ 8.3 µg/mL) | – | – | – |
| Fc1ccc(CSc2nc3ccccc3o2)cc1 | 250 µM (≈ 64.8 µg/mL) | 62 µM (≈ 16.1 µg/mL) | 62 µM (≈ 16.1 µg/mL) | 62 µM (≈ 16.1 µg/mL) | 125 µM (≈ 32.4 µg/mL) | 62 µM (≈ 16.1 µg/mL) | 125 µM (≈ 32.4 µg/mL) | 500 µM (≈ 130 µg/mL) | 62 µM (≈ 16.1 µg/mL) | 32 µM (≈ 8.3 µg/mL) | – | – | – |
| N#Cc1ccc(CSc2nc3ccccc3o2)cc1 | > 62 µM | 32 µM (≈ 8.52 µg/mL) | 16 µM (≈ 4.26 µg/mL) | 62 µM (≈ 16.5 µg/mL) | > 32 µM | 32 µM (≈ 8.52 µg/mL) | > 32 µM | > 62 µM | 62 µM (≈ 16.5 µg/mL) | 32 µM (≈ 8.52 µg/mL) | – | – | – |
| NC(=S)c1ccc(CSc2nc3ccccc3o2)cc1 | 8 µM (≈ 2.4 µg/mL) | 16 µM (≈ 4.81 µg/mL) | 8 µM (≈ 2.4 µg/mL) | 32 µM (≈ 9.61 µg/mL) | 16 µM (≈ 4.81 µg/mL) | 16 µM (≈ 4.81 µg/mL) | 16 µM (≈ 4.81 µg/mL) | 16 µM (≈ 4.81 µg/mL) | 32 µM (≈ 9.61 µg/mL) | 8 µM (≈ 2.4 µg/mL) | 23.8 µg/mL (≈ 79.2 µM) | 9.4 µg/mL (≈ 31.3 µM) | 23.6 µg/mL (≈ 78.6 µM) |
| Brc1cccc(CSc2nc3ccccc3o2)c1 | 125 µM (≈ 40 µg/mL) | 32 µM (≈ 10.2 µg/mL) | 32 µM (≈ 10.2 µg/mL) | 32 µM (≈ 10.2 µg/mL) | 62 µM (≈ 19.9 µg/mL) | 32 µM (≈ 10.2 µg/mL) | 62 µM (≈ 19.9 µg/mL) | 250 µM (≈ 80.1 µg/mL) | 32 µM (≈ 10.2 µg/mL) | 32 µM (≈ 10.2 µg/mL) | – | – | – |
| Brc1ccc(CSc2nc3ccccc3o2)cc1 | > 62 µM | 62 µM (≈ 19.9 µg/mL) | 32 µM (≈ 10.2 µg/mL) | 32 µM (≈ 10.2 µg/mL) | > 62 µM | 62 µM (≈ 19.9 µg/mL) | 125 µM (≈ 40 µg/mL) | > 125 µM | 62 µM (≈ 19.9 µg/mL) | 32 µM (≈ 10.2 µg/mL) | – | – | – |
| O=[N+]([O-])c1ccc(CSc2nc3ccccc3o2)c([N+](=O)[O-])c1 | 8 µM (≈ 2.65 µg/mL) | 4 µM (≈ 1.33 µg/mL) | 4 µM (≈ 1.33 µg/mL) | > 16 µM | 4 µM (≈ 1.33 µg/mL) | 8 µM (≈ 2.65 µg/mL) | 8 µM (≈ 2.65 µg/mL) | 8 µM (≈ 2.65 µg/mL) | > 32 µM | 4 µM (≈ 1.33 µg/mL) | > 50 µg/mL | 10.4 µg/mL (≈ 31.4 µM) | 45.1 µg/mL (≈ 136 µM) |
